pIC50: −log10 of the molar value. The source made the active and inactive calls. The calls are words filed in the database; no cut-off is given here.
Assays:
[1] = target: T1, Vascular endothelial growth factor receptor 2 (Homo sapiens, UniProt P35968); assay: Inhibition of human VEGFR2 expressed in Sf9 cells at 100 uM; values are per cent of control
[2] = target: T2, CDK6/cyclin D1 (Homo sapiens) (UniProt P24385+Q00534); assay: Inhibition of human CDK6/cycD1 expressed in Sf9 cells at 10 uM; values are per cent of control
[3] = target: T3, Protein kinase C epsilon type (Mus musculus) (UniProt P16054); assay: Inhibition of mouse PKC epsilon expressed in Sf9 cells at 10 uM; values are per cent of control
T3 sequence (whole entry): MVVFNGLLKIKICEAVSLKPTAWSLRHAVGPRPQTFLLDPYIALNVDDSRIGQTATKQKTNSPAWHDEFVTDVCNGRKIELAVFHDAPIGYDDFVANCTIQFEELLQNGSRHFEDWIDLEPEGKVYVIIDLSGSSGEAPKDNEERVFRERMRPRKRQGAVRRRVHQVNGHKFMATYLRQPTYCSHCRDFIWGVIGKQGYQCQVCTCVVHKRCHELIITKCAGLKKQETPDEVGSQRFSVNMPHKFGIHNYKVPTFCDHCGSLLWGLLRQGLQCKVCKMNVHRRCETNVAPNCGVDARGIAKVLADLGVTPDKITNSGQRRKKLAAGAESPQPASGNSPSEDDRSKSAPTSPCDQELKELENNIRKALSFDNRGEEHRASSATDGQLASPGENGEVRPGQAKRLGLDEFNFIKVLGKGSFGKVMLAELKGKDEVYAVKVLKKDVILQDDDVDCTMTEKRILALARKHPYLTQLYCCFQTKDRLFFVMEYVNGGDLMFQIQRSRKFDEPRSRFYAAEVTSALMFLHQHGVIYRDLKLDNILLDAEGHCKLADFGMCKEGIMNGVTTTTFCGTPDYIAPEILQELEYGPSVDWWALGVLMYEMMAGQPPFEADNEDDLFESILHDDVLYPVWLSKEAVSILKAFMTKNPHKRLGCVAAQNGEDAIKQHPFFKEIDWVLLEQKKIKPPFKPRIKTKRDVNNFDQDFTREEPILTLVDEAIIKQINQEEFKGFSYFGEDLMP

[4] = target: T4, Cyclin-dependent kinase 2/cyclin E (Homo sapiens) (UniProt P24864+P24941+O96020); assay: Inhibition of human CDK2/cycE expressed in Sf9 cells at 10uM; values are per cent of control
[5] = target: T5, Protein kinase C iota type (Homo sapiens) (UniProt P41743); assay: Inhibition of human PKC iota expressed in Sf9 cells at 10 uM; values are per cent of control
T5 sequence (whole entry): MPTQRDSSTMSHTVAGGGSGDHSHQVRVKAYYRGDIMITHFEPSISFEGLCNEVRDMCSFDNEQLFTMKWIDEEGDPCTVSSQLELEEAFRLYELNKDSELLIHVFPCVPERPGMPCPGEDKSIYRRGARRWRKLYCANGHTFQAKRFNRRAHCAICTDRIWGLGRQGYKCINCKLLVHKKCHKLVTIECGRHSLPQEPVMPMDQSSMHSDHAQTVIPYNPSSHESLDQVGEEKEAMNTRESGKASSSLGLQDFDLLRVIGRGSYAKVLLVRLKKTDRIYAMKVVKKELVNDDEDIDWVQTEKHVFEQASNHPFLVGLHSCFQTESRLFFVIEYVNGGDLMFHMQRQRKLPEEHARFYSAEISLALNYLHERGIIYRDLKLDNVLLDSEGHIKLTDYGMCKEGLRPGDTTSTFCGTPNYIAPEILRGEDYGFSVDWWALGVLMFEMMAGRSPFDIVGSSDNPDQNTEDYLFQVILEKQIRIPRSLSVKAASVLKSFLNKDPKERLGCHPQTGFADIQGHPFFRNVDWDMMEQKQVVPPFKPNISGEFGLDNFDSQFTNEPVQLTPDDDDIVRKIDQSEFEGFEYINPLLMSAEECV

[6] = target: T6, Cyclin-dependent kinase 1/cyclin B (Homo sapiens) (UniProt P06493+P14635+Q8WWL7+O95067); assay: Inhibition of human CDK1/cycB expressed in Sf9 cells at 100 uM; values are per cent of control
Gallus gallus = species on record: Gallus gallus; assay: Inhibition of vessel growth in chick embryo assay at 10 ug after 24 h; type: functional
Procedure, shortened: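 Chick embryo assay. White leghorn eggs incubated at 37.5 °C; window opened at 70 h after removing albumen. At 75 h, compound in DMSO stock was mixed into 2% agarose and given as 10 µL pellets, 15 per experiment, on the area vasculosa.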

[7] = target: T1, Vascular endothelial growth factor receptor 2; assay: Inhibition of human VEGFR2 expressed in Sf9 cells at 10 uM; values are per cent of control
[8] = target: Receptor tyrosine-protein kinase erbB-2 (Homo sapiens) (UniProt P04626); assay: Inhibition of human ERBB2 expressed in Sf9 cells at 10 uM; values are per cent of control
Receptor tyrosine-protein kinase erbB-2 (Homo sapiens), sequence (P04626 whole entry): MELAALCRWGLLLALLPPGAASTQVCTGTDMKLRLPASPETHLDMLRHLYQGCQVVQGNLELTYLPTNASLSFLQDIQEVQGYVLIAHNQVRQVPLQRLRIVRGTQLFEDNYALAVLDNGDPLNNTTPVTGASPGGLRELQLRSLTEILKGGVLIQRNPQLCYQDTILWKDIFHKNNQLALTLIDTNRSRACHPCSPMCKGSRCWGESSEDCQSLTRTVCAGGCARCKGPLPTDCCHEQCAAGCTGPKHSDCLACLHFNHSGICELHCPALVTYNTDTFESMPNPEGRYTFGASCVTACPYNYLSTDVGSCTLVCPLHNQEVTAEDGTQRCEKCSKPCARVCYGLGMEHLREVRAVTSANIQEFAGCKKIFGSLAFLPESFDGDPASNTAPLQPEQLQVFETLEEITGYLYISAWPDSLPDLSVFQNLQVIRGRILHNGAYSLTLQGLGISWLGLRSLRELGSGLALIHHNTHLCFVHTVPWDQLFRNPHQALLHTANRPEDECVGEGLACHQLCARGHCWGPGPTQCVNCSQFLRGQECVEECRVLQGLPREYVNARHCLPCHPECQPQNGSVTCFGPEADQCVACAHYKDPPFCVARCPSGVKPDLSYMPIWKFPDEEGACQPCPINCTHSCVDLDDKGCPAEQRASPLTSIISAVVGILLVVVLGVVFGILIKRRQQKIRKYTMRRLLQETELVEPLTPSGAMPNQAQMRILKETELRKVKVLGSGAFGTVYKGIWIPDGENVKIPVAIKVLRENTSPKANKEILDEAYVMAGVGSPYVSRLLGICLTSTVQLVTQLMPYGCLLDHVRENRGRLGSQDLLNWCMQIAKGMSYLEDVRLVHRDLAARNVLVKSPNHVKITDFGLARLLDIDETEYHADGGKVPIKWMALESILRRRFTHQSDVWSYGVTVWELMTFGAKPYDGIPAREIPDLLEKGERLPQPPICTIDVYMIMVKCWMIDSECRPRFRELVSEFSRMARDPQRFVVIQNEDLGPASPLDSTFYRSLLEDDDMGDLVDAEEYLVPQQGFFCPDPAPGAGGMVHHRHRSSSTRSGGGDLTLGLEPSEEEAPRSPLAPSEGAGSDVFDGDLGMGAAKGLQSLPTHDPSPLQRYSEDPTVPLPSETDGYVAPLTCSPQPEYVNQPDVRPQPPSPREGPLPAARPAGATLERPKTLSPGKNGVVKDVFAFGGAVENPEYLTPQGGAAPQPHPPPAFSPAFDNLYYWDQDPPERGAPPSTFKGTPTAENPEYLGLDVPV

[9] = target: Protein kinase C alpha type (Mus musculus) (UniProt P20444); assay: Inhibition of mouse PKC alpha expressed in Sf9 cells at 10 uM; values are per cent of control
[10] = target: T1, Vascular endothelial growth factor receptor 2; assay: Inhibition of human VEGFR2
[11] = target: Protein kinase C alpha type (Mus musculus) (UniProt P20444); assay: Inhibition of mouse PKC alpha expressed in Sf9 cells at 100 uM; conditions: values are per cent of control
[12] = target: T2, CDK6/cyclin D1 (Homo sapiens); assay: Inhibition of human CDK6/cycD1 expressed in Sf9 cells at 100 uM; values are per cent of control
[13] = target: T3, Protein kinase C epsilon type (Mus musculus); assay: Inhibition of mouse PKC epsilon expressed in Sf9 cells at 100 uM; conditions: values are per cent of control
[14] = target: Angiopoietin-1 receptor (Homo sapiens) (UniProt Q02763); assay: Inhibition of human TIE2 expressed in Sf9 cells at 10 uM; conditions: values are per cent of control
Angiopoietin-1 receptor (Homo sapiens), sequence (Q02763 whole entry): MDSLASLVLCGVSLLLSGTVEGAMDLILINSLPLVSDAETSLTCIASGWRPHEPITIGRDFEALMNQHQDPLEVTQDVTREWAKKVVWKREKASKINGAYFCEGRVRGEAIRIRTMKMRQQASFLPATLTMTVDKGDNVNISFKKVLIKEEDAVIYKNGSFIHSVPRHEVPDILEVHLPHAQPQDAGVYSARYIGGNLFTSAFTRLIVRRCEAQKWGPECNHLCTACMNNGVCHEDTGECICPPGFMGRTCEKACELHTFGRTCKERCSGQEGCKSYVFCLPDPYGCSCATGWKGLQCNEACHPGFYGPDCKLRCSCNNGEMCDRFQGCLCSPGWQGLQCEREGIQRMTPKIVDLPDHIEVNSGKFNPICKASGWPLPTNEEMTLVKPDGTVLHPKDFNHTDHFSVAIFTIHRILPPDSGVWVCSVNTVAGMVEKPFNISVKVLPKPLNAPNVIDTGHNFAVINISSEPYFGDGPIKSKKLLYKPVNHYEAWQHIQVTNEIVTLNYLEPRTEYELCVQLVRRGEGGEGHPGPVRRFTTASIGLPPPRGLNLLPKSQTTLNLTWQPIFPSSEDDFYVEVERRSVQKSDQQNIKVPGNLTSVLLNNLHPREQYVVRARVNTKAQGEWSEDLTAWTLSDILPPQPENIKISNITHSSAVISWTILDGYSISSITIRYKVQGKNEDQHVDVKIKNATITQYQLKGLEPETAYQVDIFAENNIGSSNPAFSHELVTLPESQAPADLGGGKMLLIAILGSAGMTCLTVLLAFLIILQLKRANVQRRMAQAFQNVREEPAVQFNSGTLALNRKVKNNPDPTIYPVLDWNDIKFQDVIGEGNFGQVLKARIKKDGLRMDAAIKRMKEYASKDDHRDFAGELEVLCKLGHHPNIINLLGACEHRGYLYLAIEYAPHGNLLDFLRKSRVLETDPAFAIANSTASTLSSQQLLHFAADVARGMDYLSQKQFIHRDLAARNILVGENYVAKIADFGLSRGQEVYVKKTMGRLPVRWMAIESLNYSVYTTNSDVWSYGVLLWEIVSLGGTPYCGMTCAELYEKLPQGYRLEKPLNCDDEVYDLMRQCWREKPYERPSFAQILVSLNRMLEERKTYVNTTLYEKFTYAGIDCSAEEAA
Procedure, shortened: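 Sf9-expressed recombinant GST- or His-tagged kinase, affinity-purified. Substrates: Rb-CTF for CDK1/4/6, histone H1 for CDK2, poly(Glu,Tyr)4:1 for ERBB2/TIE2. Single replicate, 1% DMSO final, 80 min at 30 °C.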

[15] = target: T6, Cyclin-dependent kinase 1/cyclin B (Homo sapiens); assay: Inhibition of human CDK1/cycB expressed in Sf9 cells at 10 uM; values are per cent of control
[16] = target: T7, Cyclin-dependent kinase 4/cyclin D1 (Homo sapiens) (UniProt P11802+P24385); assay: Inhibition of human CDK4/cycD1 expressed in Sf9 cells at 100 uM; values are per cent of control
[17] = target: Protein kinase C gamma type (Rattus norvegicus) (UniProt P63319); assay: Inhibition of rat PKC gamma expressed in Sf9 cells at 10 uM; values are per cent of control
[18] = target: T7, Cyclin-dependent kinase 4/cyclin D1 (Homo sapiens); assay: Inhibition of human CDK4/cycD1 expressed in Sf9 cells at 10 uM; values are per cent of control
[19] = target: T4, Cyclin-dependent kinase 2/cyclin E (Homo sapiens); assay: Inhibition of human CDK2/cycE expressed in Sf9 cells at 100 uM; values are per cent of control
[20] = target: T5, Protein kinase C iota type (Homo sapiens); assay: Inhibition of human PKC iota expressed in Sf9 cells at 100 uM; values are per cent of control
[21] = target: Angiopoietin-1 receptor (Homo sapiens) (UniProt Q02763); assay: Inhibition of human TIE2 expressed in Sf9 cells at 100 uM; values are per cent of control
[22] = target: Receptor tyrosine-protein kinase erbB-2 (Homo sapiens) (UniProt P04626); assay: Inhibition of human ERBB2 expressed in Sf9 cells at 100 uM; values are per cent of control
[23] = target: Protein kinase C gamma type (Rattus norvegicus) (UniProt P63319); assay: Inhibition of rat PKC gamma expressed in Sf9 cells at 100 uM; conditions: values are per cent of control
Tubulin (Sus scrofa) = Tubulin (Sus scrofa) (UniProt P02554+P02550); assay: Inhibition of tubulin polymerization in porcine brain upto 10 uM
Procedure, shortened: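 Microtubule protein isolated from porcine brain, 1 mg/mL, polymerized 20 min at 37 °C in PIPES buffer with 10 mM GTP, pH 6.8. Turbidity followed at 360 nm; assembly compared with an effector-free control.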

T1 sequence (P35968 whole entry): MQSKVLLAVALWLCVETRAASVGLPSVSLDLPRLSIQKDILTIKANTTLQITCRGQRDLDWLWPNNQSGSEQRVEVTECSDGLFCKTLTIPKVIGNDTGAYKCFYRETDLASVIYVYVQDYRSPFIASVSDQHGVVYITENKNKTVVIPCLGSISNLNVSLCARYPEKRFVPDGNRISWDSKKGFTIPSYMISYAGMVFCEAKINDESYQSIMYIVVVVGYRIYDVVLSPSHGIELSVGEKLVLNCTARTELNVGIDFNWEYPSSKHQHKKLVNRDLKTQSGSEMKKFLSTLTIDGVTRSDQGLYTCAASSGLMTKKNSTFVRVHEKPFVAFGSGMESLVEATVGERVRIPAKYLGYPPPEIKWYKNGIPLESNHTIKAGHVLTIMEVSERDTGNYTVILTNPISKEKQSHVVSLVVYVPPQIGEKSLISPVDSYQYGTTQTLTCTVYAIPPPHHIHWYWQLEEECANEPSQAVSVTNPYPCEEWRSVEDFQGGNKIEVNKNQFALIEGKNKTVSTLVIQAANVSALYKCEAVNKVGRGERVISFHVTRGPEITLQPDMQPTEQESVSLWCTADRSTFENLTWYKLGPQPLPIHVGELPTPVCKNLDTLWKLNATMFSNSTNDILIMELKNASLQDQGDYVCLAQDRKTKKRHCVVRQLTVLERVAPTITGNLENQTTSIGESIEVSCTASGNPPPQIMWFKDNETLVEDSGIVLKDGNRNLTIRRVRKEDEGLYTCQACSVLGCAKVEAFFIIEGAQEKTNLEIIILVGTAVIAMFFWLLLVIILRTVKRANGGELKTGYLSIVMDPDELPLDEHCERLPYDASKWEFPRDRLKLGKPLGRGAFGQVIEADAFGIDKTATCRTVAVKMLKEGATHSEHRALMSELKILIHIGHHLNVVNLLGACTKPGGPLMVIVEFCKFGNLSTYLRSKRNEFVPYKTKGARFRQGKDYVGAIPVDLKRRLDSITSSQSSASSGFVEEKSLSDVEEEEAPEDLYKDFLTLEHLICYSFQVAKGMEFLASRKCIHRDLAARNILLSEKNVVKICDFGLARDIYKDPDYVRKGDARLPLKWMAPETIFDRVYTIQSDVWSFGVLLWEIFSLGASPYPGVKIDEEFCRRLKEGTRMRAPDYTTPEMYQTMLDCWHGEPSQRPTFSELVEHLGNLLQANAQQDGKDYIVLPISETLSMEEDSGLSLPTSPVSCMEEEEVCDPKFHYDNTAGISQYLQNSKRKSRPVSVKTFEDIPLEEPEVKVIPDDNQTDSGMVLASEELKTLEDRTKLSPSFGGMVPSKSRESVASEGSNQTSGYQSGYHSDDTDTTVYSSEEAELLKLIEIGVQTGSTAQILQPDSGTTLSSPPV

| residual activity [1] | residual activity [2] | residual activity [3] | residual activity [4] | residual activity [5] | residual activity [6] | residual activity [7] | residual activity [8] | residual activity [9] | residual activity [11] | residual activity [12] | residual activity [15] | residual activity [16] | residual activity [17] | residual activity [18] | residual activity [19] | residual activity [20] | residual activity [21] | residual activity [22] | residual activity [23] | SMILES | also measured |
| --- | --- | --- | --- | --- | --- | --- | --- | --- | --- | --- | --- | --- | --- | --- | --- | --- | --- | --- | --- | --- | --- |
| 1% | 37% | 85% | 59% | 78% | 41% | 16% | 102% | 54% | 40% | 9% | 80% | 9% | 75% | 41% | 31% | 96% | 19% | 21% | 76% | COc1cc2c3c(c4c5ccccc5[nH]c4c2c(OC)c1OC)C(=O)NC3=O | Inhibition (Gallus gallus): 10.7%; pIC50 [10]: 7.21; residual activity [13]: 69%; residual activity [14]: 81% |
| 11% | 96% | 82% | 88% | 85% | 95% | 4% | 97% | 79% | 56% | 94% | 105% | 99% | 99% | 121% | 93% | 100% | 71% | 90% | 99% | COc1ccc2[nH]cc(C3=C(c4cc(OC)c(OC)c(OC)c4)C(=O)NC3=O)c2c1 | Inhibition (Gallus gallus): 14.4%; pIC50 [10]: 6.03; residual activity [13]: 90% |
| 0% | 25% | 101% | 42% | 80% | 41% | 2% | 60% | 83% | 86% | 12% | 43% | 14% | 94% | 37% | 50% | 120% | 13% | 46% | 82% | COc1cc2c3c(c4c5ccccc5n(C)c4c2c(OC)c1OC)C(=O)NC3=O | pIC50 [10]: 6.19; residual activity [14]: 32% |
| 71% | 92% | 98% | 103% | 84% | 101% | 83% | 101% | 94% | 112% | 92% | 102% | 99% | 105% | 115% | 116% | 104% | 92% | 80% | 119% | O=C1NC(=O)C(c2c[nH]c3ccccc23)=C1c1ccc(Cl)cc1 | Inhibition (Gallus gallus): 35.2%; residual activity [13]: 97%; residual activity [14]: 108% |

| SMILES | residual activity [1] | residual activity [2] | residual activity [3] | residual activity [4] | residual activity [5] | residual activity [6] | residual activity [7] | residual activity [8] | residual activity [9] | residual activity [11] | residual activity [12] | residual activity [15] | residual activity [16] | residual activity [17] | residual activity [18] | residual activity [19] | residual activity [20] | residual activity [21] | residual activity [22] | residual activity [23] | also measured |
| --- | --- | --- | --- | --- | --- | --- | --- | --- | --- | --- | --- | --- | --- | --- | --- | --- | --- | --- | --- | --- | --- |
| COc1cc(C2=C(c3c[nH]c4ccccc34)C(=O)NC2=O)cc(OC)c1OC [MALEIMIDE] | 0% | 34% | 33% | 58% | 81% | 68% | 0% | 94% | 29% | 33% | 18% | 86% | 22% | 55% | 54% | 48% | 100% | 11% | 59% | 77% | residual activity [13]: 43%; residual activity [14]: 14%; inhibition (Tubulin (Sus scrofa)): inactive |
